Tested on: MS2 coat protein
Assay: apparent Kd, MS2 coat protein; higher = weaker binding; RNA-MaP array; FMN 200 µM where present
How it was run: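 The apparent Kd is reported as the median of filtered per-cluster binding-curve fits. To get these curves, designs transcribed by stalled E. coli RNA polymerase on Illumina sequencing-chip clusters were titrated with SNAP-549-labelled MS2 coat protein from 0.7 or 1.5 nM, doubling to 3 µM. Titrations were run without and then with constant ligand in 100 mM Tris-HCl pH 7.5, 80 mM KCl, 4 mM MgCl2, BSA, DTT, yeast tRNA and Tween-20, and green signal was normalised to red-channel RNA signal and control-cluster median Fmax.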

[1] = designed as: OFF switch for flavin mononucleotide, no ligand
[2] = ligand present: flavin mononucleotide, designed as: OFF switch for flavin mononucleotide
[3] = designed as: ON switch for flavin mononucleotide, no ligand
[4] = ligand present: flavin mononucleotide, designed as: ON switch for flavin mononucleotide

GCUAGGCAUGUCAGGAUAUGCUGUACCUUGGUACAGCAGAAGGGACAUGAGGAUCACCCAUGUGCCUAUCUAGC
apparent Kd [1]: 42.9 nM | apparent Kd [2]: 419 nM

GCUCGAUGCGCUGAGCACAUGAGGAUCACCCAUGUAAAAUAUCAGGAUAUUUACGUGCUUUAUGUAGAGAAGGGAUUAUCGAGC
apparent Kd [3]: 101 nM | apparent Kd [4]: 41.4 nM

GCUCUAUGCGAGAAGGCGUGCAACAUGAGGAUCACCCAUGUCAGAGAUAUGAGGAUAUUGCAUAGAGCAAAAGACGGAAACGUC
apparent Kd [3]: 6.68 nM | apparent Kd [4]: 4.48 nM

GCUCUUGUCAAGAAGGGCUCGCGGUACGCUGCAGCAGGAUAUUGACAUGAGGAUCACCCAUGUCGACCGGAACAUCAUUGAGGG
apparent Kd [1]: 26.2 nM | apparent Kd [2]: 178 nM

GCUGACGAUGUAGGAUAUCUCGACGAUAAGUCGAGAGAAGGACAUGAGGAUCACCCAUGUAACUCUACGUCAGCGAGGAAACUC
apparent Kd [1]: 16.8 nM | apparent Kd [2]: 18 nM

GCUGCAAAGUAAGGAUAUGCCUAGGAAACCUAGGCAGAAGGUACAUGAGGAUCACCCAUGUUAACCCAAAGGGAAUAAAGCAGC
apparent Kd [1]: 15.8 nM | apparent Kd [2]: 25.3 nM

GCUGCAUAGGCAGGAUAUGCAAUAAUUCGAAUAAAAUAUAACGAAUUAACAUGAGGAUCACCCAUGUAGAAGGGCCUGUGCAGC
apparent Kd [1]: 5.51 nM | apparent Kd [2]: 4.99 nM

GCUGCAUAUGAGAAGGCGAUCAUGAAACAUGAUCGAGGAUAUCAUGUUUACAUGAGGAUCACCCAUGUAUGGGUAUAAUGCAGC
apparent Kd [3]: 492 nM | apparent Kd [4]: 14 nM

GCUGGACAAGGAUAUGCAUUCGUGCUUCGGCACGUAAGGUCACAUGAGGAUCACCCAUGUAGAAGGUGUCCAGC
apparent Kd [1]: 18.6 nM | apparent Kd [2]: 34 nM

GCUGGUCAAGGAUAUAUAUGACGUGCUUCGGCACGAAGAUCACAUGAGGAUCACCCAUGUAGAAGGUGACCAGC
apparent Kd [1]: 96.9 nM | apparent Kd [2]: 793 nM

GCUGGUCGAGGAUAUACAUGACGUGCUUCGGCACGAGGUCUACAUGAGGAUCACCCAUGUAGAAGGCGACCAGC
apparent Kd [1]: 30.8 nM | apparent Kd [2]: 225 nM

GCUGGUCGAGGAUAUAUAUGACGUGCUUCGGCACGAAGAUCACAUGAGGAUCACCCAUGUAGAAGGUGACCAGC
apparent Kd [1]: 53.8 nM | apparent Kd [2]: 267 nM

GCUGUCGCAUGAGGAUAUGGUCAGCUUUGCUGACCAGAAGGCAUGUCAAUAGACAUGAGGAUCACCCAUGUAGUUUGGGCGGCU
apparent Kd [3]: 985 nM | apparent Kd [4]: 99.2 nM

GCUUCCCAUGUGAGGAUAUGUAGGGUUAACCCGAGGCAGAAGGCACAUGAGGAUCACCCAUGUUAAAACUUCUA
apparent Kd [1]: 29 nM | apparent Kd [2]: 60.6 nM

GCUUGGCGAGGAUAUACAUGAGGAUCACCCAUGUGAGAGAAUAAAGUGAGGAAGAAAAGUAGAAGGCGCUGAGG
apparent Kd [1]: 54 nM | apparent Kd [2]: 271 nM

GCUUUAUAGAUCCAUUUUAACAACAUGAGGAUCACCCAUGUGCAGGAUAUCGAUUGUUUUAUUUUCGAGAAGGGCAAAUUCAGC
apparent Kd [1]: 35.2 nM | apparent Kd [2]: 87.7 nM

GGAAAACAUGAGGAUCACCCAUGUGAAAACGUGGGAGGAUAUCGAUGGAAACCAUACUGUCGAGAAGGCCCAUGUC
apparent Kd [3]: 51.8 nM | apparent Kd [4]: 18 nM

GGAAAACAUGAGGAUCACCCAUGUGAGGAUAUCGAUGUCCACCCACCCGUGCGGGACUCGAGAAGGCACUUGGA
apparent Kd [1]: 44.4 nM | apparent Kd [2]: 148 nM

GGAAAACAUGAGGAUCACCCAUGUGAGGAUAUCGAUGUCCACCCUCCCGUGCGGGACUCGAGAAGGCACUUGGA
apparent Kd [1]: 50.9 nM | apparent Kd [2]: 56.4 nM

GGAAACUACGAGAAGGACAUGUGGUCCUUCAGUUACAUGAGGAUCACCCAUGUAGGAUAUCGUAGUUUCAGGAUCGUGAGAUCU
apparent Kd [1]: 35.4 nM | apparent Kd [2]: 13.7 nM

GGAAAGUGAGGAUAUGGUAAUUUAAUUAUUAAUUAAUUAAUCCAGAAGGCACAUGAGGAUCACCCAUGUAAAGG
apparent Kd [1]: 35.9 nM | apparent Kd [2]: 61.4 nM

GGAAAUCAUGUAGGAUAUGCAUGGCGAAGCUACGCAGAAGGACAUGAGGAUCACCCAUGUUAUAGCGUCCGUGAAAGGAUGCAA
apparent Kd [1]: 39.7 nM | apparent Kd [2]: 120 nM

GGAACCGCUCAGAAGGACAUGAGGAUCACCCAUGUAGGAUAUGACUCGGUCUUUACGUGGCGCCCUGCAUCAUCGUUAUCUGCU
apparent Kd [3]: 165 nM | apparent Kd [4]: 23.1 nM

GGAACUCAUGUAGGAUAUGCAUGGCGAAGCUACGCAGAAGGACAUGAGGAUCACCCAUGUUCUAGCGUCUGGAUACAGAUGCAA
apparent Kd [1]: 169 nM | apparent Kd [2]: 130 nM

GGAAGCUCAACGGAGCUAAGGUAGAAGGAUAUCCACGGCUAUAUCCACAUGAGGAUCACCCAUGUGGAGAAGGUCUAUCUUAAG
apparent Kd [1]: 5.83 nM | apparent Kd [2]: 10.4 nM

GGAAUAAAUGCAGGAUAUACGUGGAAAGCUUUCAACAUGAGGAUCACCCAUGUAGAAGGGCAUCUCCCGACCGAAGCGGAUCUC
apparent Kd [1]: 5.8 nM | apparent Kd [2]: 6.27 nM

GGAAUUAAGGGAGGAUAUAGGCGACAUGAGGAUCACCCAUGUACGGAGGGCUCUUCCCGUGUUCACUAGAAGGCCCAUGUUACC
apparent Kd [1]: 16.5 nM | apparent Kd [2]: 73.7 nM
